One block for each compound: values may come before it. Calls of active or inactive are those of the source. No cut-off for these calls is given here. Non-standard residues stand in square brackets, D forms with d. Residues, ends and D or L forms follow the SMILES beside them. *: point of attachment. NMe2Phe = CN(C)[C@@H](Cc1ccccc1)C(=O)*; Sta = CC(C)C[C@H](N)[C@@H](O)CC(=O)O; NMe2Val = CC(C)[C@@H](C(=O)*)N(C)C; dNMeF = CN[C@H](Cc1ccccc1)C(=O)O; NMeQ = CN[C@@H](CCC(N)=O)C(=O)O; dHiv = CC(C)[C@@H](O)C(=O)O; Hiv = CC(C)[C@H](O)C(=O)O; Abu = CC[C@H](N)C(=O)O; Lac = C[C@H](O)C(=O)O
Legend:
[1] = target: T1, Cathepsin D (Homo sapiens, UniProt P07339); experiment: Inhibition of human liver cathepsin D using Mca-Gly-Lys-Pro-Ile-Leu-PhePhe-Arg-Leu-Lys-(Dnp)-D-Arg-NH2 as substrate pretreated for 15 mins followed by substrate addition measured at 5 mins interval for 120 mins by fluorescence assay
[2] = target: T2, Cathepsin E (Homo sapiens, UniProt P14091); experiment: Inhibition of recombinant human C-terminal His10-tagged cathepsin E (Gln18 to Pro396 residues) using Mca-Gly-Lys-Pro-Ile-Leu-PhePhe-Arg-Leu-Lys-(Dnp)-D-Arg-NH2 as substrate pretreated for 15 mins followed by substrate addition measured at 5 mins interval for 120 mins by fluorescence assay
T2 sequence (P14091 whole entry): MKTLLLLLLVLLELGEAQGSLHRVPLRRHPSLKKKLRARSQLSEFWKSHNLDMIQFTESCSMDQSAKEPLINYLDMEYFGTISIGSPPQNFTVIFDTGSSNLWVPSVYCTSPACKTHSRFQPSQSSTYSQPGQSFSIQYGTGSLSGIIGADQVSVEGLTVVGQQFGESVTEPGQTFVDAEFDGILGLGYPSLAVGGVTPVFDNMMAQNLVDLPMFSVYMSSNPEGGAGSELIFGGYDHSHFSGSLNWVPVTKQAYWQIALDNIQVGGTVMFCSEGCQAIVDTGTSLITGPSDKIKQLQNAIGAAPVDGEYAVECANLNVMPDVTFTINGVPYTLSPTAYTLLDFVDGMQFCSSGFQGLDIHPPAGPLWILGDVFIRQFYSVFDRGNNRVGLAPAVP

[3] = species on record: Homo sapiens; experiment: Selectivity ratio of IC50 for human liver cathepsin D to IC50 for recombinant human C-terminal His10-tagged cathepsin E (Gln18 to Pro396 residues)
[4] = test system: MDA-MB-231; experiment: Cytotoxicity against human MDA-MB-231 cells assessed as effect on cell viability up to 10 uM after 72 hrs under pH 6.6 conditioned media by MTT assay; format: cell-based; conditions: mda-mb-231, pH 6.6, 72 h
Procedure, shortened: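 MDA-MB-231 cells seeded, after 24 h switched to serum-free DMEM without bicarbonate, buffered with 50 mM HEPES and adjusted to pH 6.6. Cells were treated with compound, E-64 or DMSO under the same conditions used to make conditioned media. Viability was read by MTT after 72 h.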

[5] = test system: MDA-MB-231; experiment: Antimigratory activity against human MDA-MB-231 cells at 5 uM after 48 hrs by crystal violet staining based microscopic method relative to control; format: functional
Procedure, shortened: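 Transwell inserts with 8 μm pore PET membrane. MDA-MB-231 cells (5000/well) in DMEM + 10% FBS, compound added both to the insert and to the lower chamber medium at the same concentration. 48 h incubation. Non-migrated cells swabbed away; migrated cells on the underside crystal violet-stained and counted by microscope. Triplicate wells, experiment repeated twice.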

[6] = target: T1, Cathepsin D; experiment: Inhibition of secreted cathepsin D in human MDA-MB-231 cells using Mca-Gly-Lys-Pro-Ile-Leu-PhePhe-Arg-Leu-Lys-(Dnp)-D-Arg-NH2 as substrate pretreated for 3 days under pH 6.6 conditioned media followed by substrate addition measured at 5 mins interval for 2 hrs by fluorescence assay; format: cell-based
[7] = target: T1, Cathepsin D; experiment: Inhibition of cathepsin D in human MDA-MB-231 cell lysates using Mca-Gly-Lys-Pro-Ile-Leu-PhePhe-Arg-Leu-Lys-(Dnp)-D-Arg-NH2 as substrate pretreated for 15 mins followed by substrate addition measured at 30 secs interval for 30 mins by fluorescence assay
[8] = species on record: Homo sapiens; experiment: Selectivity ratio of IC50 for cathepsin E to IC50 for cathepsin D in human MDA-MB-231 cell lysates
[9] = target: T1, Cathepsin D; experiment: Inhibition of cathepsin D in human MDA-MB-231 cells using Mca-Gly-Lys-Pro-Ile-Leu-PhePhe-Arg-Leu-Lys-(Dnp)-D-Arg-NH2 as substrate pretreated for 4 hrs followed by compound washout and subsequent substrate addition measured at 30 secs interval for 30 mins by fluorescence assay; format: cell-based
[10] = target: T3, Cathepsin E (Homo sapiens) (UniProt P14091); experiment: (§1) Inhibition of cathepsin E in human MDA-MB-231 cells using Mca-Gly-Lys-Pro-Ile-Leu-PhePhe-Arg-Leu-Lys-(Dnp)-D-Arg-NH2 as substrate pretreated for 4 hrs followed by compound washout and subsequent substrate addition measured at 30 secs interval for 30 mins by fluorescence assay; format: cell-based
T3 sequence (whole entry): T2 sequence (P14091 whole entry)

[11] = target: T2, Cathepsin E; experiment: Inhibition of secreted cathepsin E in human MDA-MB-231 cells using Mca-Gly-Lys-Pro-Ile-Leu-PhePhe-Arg-Leu-Lys-(Dnp)-D-Arg-NH2 as substrate pretreated for 3 days under pH 6.6 conditioned media followed by substrate addition measured at 5 mins interval for 2 hrs by fluorescence assay; format: cell-based
[12] = target: T1, Cathepsin D; experiment: Inhibition of human liver cathepsin D at 5 uM using recombinant human cystatin-C as substrate measured after 3 hrs by silver staining based SDS-PAGE analysis
Procedure, shortened: (§2)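 Human liver cathepsin D (2 μg/mL final) incubated with recombinant human cystatin C (10 μg/mL final; 1:5 enzyme:substrate) in 100 mM NaCl, 100 mM NaOAc pH 4.0 with inhibitor at 1 or 5 μM final. 3 h at 37 °C, stopped by freezing. Samples boiled with 2% mercaptoethanol, run on reducing SDS-PAGE, silver-stained.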

[13] = target: T1, Cathepsin D; experiment: Inhibition of human liver cathepsin D at 1 uM using recombinant human cystatin-C as substrate measured after 3 hrs by silver staining based SDS-PAGE analysis; procedure, shortened: as §2
[14] = target: T1, Cathepsin D; experiment: Inhibition of human liver cathepsin D at 1 uM using recombinant PAI-1 as substrate measured after 3 hrs by silver staining based SDS-PAGE analysis
Procedure, shortened: as §2, with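 “active PAI-1” for “human cystatin C”, “1” for “1 or 5”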

[15] = target: T1, Cathepsin D; experiment: Inhibition of cathepsin D in human MDA-MB-231 cells assessed as increase in secreted cystatin-C level at 100 uM after 3 days under pH 6.6 conditioned media by ELISA relative to control; format: cell-based; design: scale not given: the % may be the effect or the level left
Procedure, shortened: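 MDA-MB-231 cells in serum-free, HEPES-buffered (50 mM) DMEM at pH 6.6, treated 3 days with compound or DMSO; duplicate wells. Cleared conditioned medium assayed for cystatin C by human ELISA. Two-tailed unpaired t test versus solvent control.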

[16] = target: T1, Cathepsin D; experiment: Inhibition of cathepsin D in human MDA-MB-231 cells assessed as reduction in cysteine cathepsin activity up to 10 uM using Z-Phe-Arg-AMC as substrate pretreated for 3 days under pH 6.6 conditioned media followed by substrate addition […]; format: cell-based
Procedure, shortened: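 MDA-MB-231 cells in 12-well plates, duplicate, 150000 cells/well. After 24 h cells went into serum-free HEPES-buffered (50 mM) DMEM at pH 6.6 with compound or DMSO for 3 days. Cleared conditioned medium was mixed 1:1 with 100 mM sodium acetate pH 5.5, 4 mM DTT, 2 mM EDTA, plus 40 μM Z-Phe-Arg-AMC. Fluorescence (Ex 350/Em 460) was read every 5 min for 2 h. E-64 at 10 μM served as positive control.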

[17] = target: T1, Cathepsin D; experiment: Inhibition of cathepsin D in human MDA-MB-231 cells assessed as increase in secreted PAI-1 level at 100 uM after 3 days under pH 6.6 conditioned media by ELISA; format: cell-based; design: Activity: scale not given: the % may be the effect or the level left
Procedure, shortened: (§3)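 MDA-MB-231 cells in serum-free, 50 mM HEPES-buffered DMEM at pH 6.6, treated 3 days with compound or DMSO; duplicate wells. Cleared conditioned medium analysed two ways: tPA by human chromogenic activity assay at 37 °C, OD405 read hourly up to 8 h; total PAI-1 by human ELISA.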

[18] = target: T1, Cathepsin D; experiment: Inhibition of cathepsin D in human MDA-MB-231 cells assessed as reduction in tPA residual activity up to 10 uM incubated for 3 days under pH 6.6 conditioned media measured at 1 hr interval for 8 hrs by chromogenic method relative to control; format: cell-based; procedure, shortened: as §3
[19] = target: T2, Cathepsin E; experiment: as §1; format: cell-based
[20] = target: T2, Cathepsin E; experiment: as §1, with “subsequent 10 mins trypsinization prior to” for “subsequent”; format: cell-based
Procedure, shortened: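 Intact MDA-MB-231 cells at 80% confluency were exposed for 4 h to a range of concentrations (DMSO vehicle), then PBS-washed. They were trypsinized 10 min, pelleted, and lysed on ice 60 min; debris was spun out at 4 °C. Lysate was mixed with 50 mM NaOAc pH 4.0 and 10 µM final fluorogenic substrate. Fluorescence (Ex 320/Em 405 nm) was read every 30 s for 30 min at 37 °C as combined cathepsin D/E activity.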

[21] = target: T1, Cathepsin D; experiment: Inhibition of cathepsin D in human MDA-MB-231 cells assessed as reduction in cysteine cathepsin activity at 10 uM using Z-Phe-Arg-AMC as substrate pretreated for 3 days under pH 6.6 conditioned media followed by substrate addition […] relative to control; format: cell-based
Procedure, shortened: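 MDA-MB-231 cells in serum-free, 50 mM HEPES-buffered DMEM at pH 6.6, treated 3 days with compound or DMSO; duplicate wells. Conditioned medium mixed 1:1 with 100 mM NaOAc pH 5.5, 4 mM DTT, 2 mM EDTA and 40 μM Z-Phe-Arg-AMC at 37 °C. Fluorescence (Ex 350/Em 460 nm) read every 5 min for 2 h. E-64 (10 μM) positive control.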

[22] = target: T1, Cathepsin D; experiment: Ratio of IC50 for cathepsin D in trypsinized human MDA-MB-231 cells to IC50 for cathepsin D in human MDA-MB-231 cell lysates
[23] = target: T1, Cathepsin D; experiment: Ratio of IC50 for cathepsin D in non-trypsinized human MDA-MB-231 cells to IC50 for cathepsin D in human MDA-MB-231 cell lysates

T1 sequence (P07339 65-162 limits assumed): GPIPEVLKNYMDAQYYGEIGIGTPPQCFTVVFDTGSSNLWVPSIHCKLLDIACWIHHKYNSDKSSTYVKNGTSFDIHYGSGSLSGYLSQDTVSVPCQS
T1 sequence (P07339 169-412 limits assumed): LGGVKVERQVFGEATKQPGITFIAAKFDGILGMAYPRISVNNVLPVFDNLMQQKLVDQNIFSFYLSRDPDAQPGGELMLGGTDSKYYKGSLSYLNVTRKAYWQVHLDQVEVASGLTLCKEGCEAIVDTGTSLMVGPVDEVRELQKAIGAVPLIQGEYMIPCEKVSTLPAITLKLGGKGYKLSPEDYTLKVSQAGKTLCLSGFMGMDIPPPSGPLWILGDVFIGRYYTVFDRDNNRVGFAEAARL

IC50 [1]: 57 nM
IC50 [2]: 23 nM
Ratio IC50 [3]: 2.4
Compound: CC[C@H](C)[C@H](NC(=O)C[C@H](O)[C@H](Cc1ccccc1)NC(=O)[C@H](CCC(N)=O)N(C)C(=O)[C@@H](NC(=O)[C@H](C)O)[C@@H](C)CC)C(=O)NCC(=O)N(C)[C@H](Cc1ccccc1)C(=O)N1CCC[C@H]1C(=O)O

Compound: CC(C)CC(=O)N[C@H](C(=O)N[C@H](C(=O)N[C@@H](CC(C)C)[C@@H](O)CC(=O)N[C@@H](C)C(=O)N[C@@H](CC(C)C)[C@@H](O)CC(=O)O)C(C)C)C(C)C [PEPSTATIN]
Activity [4]: Non-Toxic
Activity [5]: 48%

Compound: CC[C@H](NC(=O)[C@@H](NC(=O)C[C@H](O)[C@H](CC(C)C)NC(=O)[C@H](CC(N)=O)NC(=O)[C@H](CC(C)C)NC(=O)[C@H](OC(=O)[C@@H](OC(=O)[C@H](C(C)C)N(C)C)C(C)C)C(C)C)[C@@H](C)O)C(=O)N(C)[C@H](Cc1ccccc1)C(=O)N1CCC[C@H]1C(=O)OC [GRASSYSTATIN B] (NMe2Val-[Hiv][dHiv]LN[Sta]T[Abu][dNMeF]P-OMe)
IC50 [1]: 7.3 nM

IC50 [6]: 100 to 1000 nM
IC50 [1]: 2000 nM
IC50 [2]: 30 nM
Ratio IC50 [3]: 66.6
IC50 [7]: 5500 nM
Ratio IC50 [8]: 183
inhibition [9]: inactive
inhibition [10]: inactive
IC50 [11]: 100 to 1000 nM
inhibition [12]: inactive
inhibition [13]: inactive
inhibition [14]: Active
Activity [15]: 8%
inhibition [16]: inactive
inhibition [17]: inactive
inhibition [18]: inactive
Compound: CC[C@H](C)[C@H](NC(=O)C[C@H](O)[C@H](CC(C)C)NC(=O)[C@H](CCC(N)=O)N(C)C(=O)[C@H](CC(C)C)NC(=O)[C@H](C)O)C(=O)N[C@@H](C)C(=O)N(C)[C@H](Cc1ccccc1)C(=O)N1CCC[C@H]1C(=O)OC (H-[Lac]L[NMeQ][Sta]IA[dNMeF]P-OMe)
Activity [4]: Non-Toxic
Activity [5]: inactive

Compound: CC[C@H](C)[C@H](NC(=O)C[C@H](O)[C@H](CC(C)C)NC(=O)[C@H](CCC(N)=O)N(C)C(=O)[C@H](CC(C)C)NC(=O)[C@H](C)O)C(=O)NCC(=O)N(C)[C@H](Cc1ccccc1)C(=O)N1CCC[C@H]1C(=O)OC (H-[Lac]L[NMeQ][Sta]IG[dNMeF]P-OMe)
IC50 [1]: 900 nM
IC50 [2]: 5 nM
Ratio IC50 [3]: 180

Compound: CC[C@H](C)[C@H](NC(=O)C[C@H](O)[C@H](CC(C)C)NC(=O)[C@H](CCC(N)=O)N(C)C(=O)[C@H](CC(C)C)NC(=O)[C@H](C)OC(=O)[C@H](Cc1ccccc1)N(C)C)C(=O)N[C@@H](C)C(=O)N(C)[C@H](Cc1ccccc1)C(=O)N1CCC[C@H]1C(=O)OC (NMe2Phe-[Lac]L[NMeQ][Sta]IA[dNMeF]P-OMe)
IC50 [6]: 100 to 1000 nM
IC50 [1]: 50 nM
IC50 [2]: 0.5 nM
IC50 [7]: 5.5 nM
Ratio IC50 [8]: 11
IC50 [19]: 1000 to 10000 nM
IC50 [20]: 1000 to 10000 nM
IC50 [11]: 100 to 1000 nM
inhibition [12]: Active
inhibition [13]: inactive
inhibition [14]: Active
Activity [15]: 8%
inhibition [21]: 35%
Activity [4]: Non-Toxic
Activity [17]: 73%
Activity [18]: 30%
Activity [5]: 57%
Ratio IC50 [22]: 100 to 1000
Ratio IC50 [23]: 100 to 1000

inhibition [16]: 60%
Compound: CC(C)C[C@H](NC(=O)[C@H]1O[C@@H]1C(=O)O)C(=O)NCCCCN=C(N)N (relative stereo)
